From PubChem BioAssay
A selection: hits, their analogues and other compounds. The true share with any hit is near 3.1%.
KCNK9 inh: inhibitors of human KCNK9 two-pore domain potassium channel | HEK293 KCNK9, FluxOR thallium flux fluorescence; hits give low values | B-score at 10 µM | 310,000 tested, 1.2% active;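 active = ratio B-score over 3 SD below the library mean, with starting fluorescence within 5 SD of its mean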;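 also: negative B-score means less thallium flux so channel inhibition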
KCNQ1 act: potentiators or activators of human KCNQ1 potassium channel | P51787 | CHO-K1 KCNQ1, thallium flux FluxOR fluorescence; hits give high values | B-score at 10 µM | 310,000 tested, 0.35% active | AID 2648;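 active = fluorescence ratio B-score, a plate-corrected score, at least three library SD, with initial intensity B-score within 5 SD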
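System: CHO-K1 cells stably expressing KCNQ1 / Medium: assay buffer for compound exposure, DMSO matched across wells / Reagent: thallium- and potassium-containing depolarizing buffer / Compound: one concentration, matched DMSO / Incubation: 20 min compound pretreatment at room temperature / Measured by: kinetic FluxOR fluorescence, 10 s baseline plus 110 s post-stimulus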
KCNQ1 block: human KCNQ1 channel inhibition. B-score at 10 µM. AID 2642. 310,000 tested, 1.3% active. CHO-K1 KCNQ1, FluxOR thallium flux fluorescence; hits give high values;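 active = compounds whose thallium flux B-score, printed positive for inhibition, exceeds three library SD while starting fluorescence stays within three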;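 also: channel opened by potassium depolarization with thallium stimulus after 20 min compound exposure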
KCNK3 inh: human KCNK3 channel inhibition, primary screen. O14649. CHO-KCNK3 thallium flux, FluxOR fluorescence; hits give low values. B-score at 10 µM. 340,000 tested, 0.84% active. AID 602410;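 active = B-score under library mean minus 4 SD, starting fluorescence ratio at most library mean plus 5 SD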;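 also: more negative B-score means stronger inhibition of thallium flux through KCNK3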
hERG protect: shields human hERG channel from block by proarrhythmic agents; Q12809; AID 1511; activation (rescue from dofetilide block), less the hit threshold, % at 10 µM; CHO-hERG, FluxOR thallium flux, dofetilide IC70 present; 310,000 tested, 0.51% active;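 active = activation above the mean of controls blocked by dofetilide plus 5 SD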;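 also: thallium influx through hERG after potassium depolarization seen as dye fluorescence rise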
* marks the source's active call; other numbers are inactive results; i = inactive; . = not tested or not shown.

SMILES	KCNK9 inh	KCNQ1 act	KCNQ1 block	KCNK3 inh	hERG protect
CCCCNC(=O)NS(=O)(=O)c1ccc(NC(=O)CCC(=O)c2cccs2)cc1	i	i	i	i	-7.3
CC(C)(C)c1ccc(S(=O)(=O)N2CCC(CO)(CC3CCCCO3)CC2)cc1 (stereo not drawn)	i	i	i	i	-25.4
CC(C)c1ccc(NC(=O)C(c2ccc3c(c2)OCO3)N2CCCCC2)cc1 (stereo not drawn)	-7.38*	i	i	i	-19.0
O=C(c1ccccc1F)N(Cc1nc2ccccc2c(=O)[nH]1)C1CCCC1	i	i	i	i	-1.4
COc1cc(/C=C2\CCC(C3CCCC3)C2=O)ccc1OC(C)C (stereo not drawn)	i	i	i	i	-9.5
COc1ccc(NC(=O)CSc2nnc(COc3ccccc3)n2Cc2ccco2)cc1OC	i	i	i	i	5.1*
COc1ccc(OCC(=O)NNC(=O)C(=O)Nc2cc(OC)ccc2OC)cc1	i	i	i	i	14.7*
COc1ccc(-c2nsc3c(N4CCCCC4C)ncnc23)cc1 (stereo not drawn)	i	i	i	i	-7.9
C=CCNCC(=O)Nc1ccccc1SCC(=O)Nc1ccsc1C(=O)OC	i	i	i	i	-8.7
CC(C)NC1=C(Cl)C(=O)c2ccccc2C1=O	i	i	i	i	4.9*
Cc1ccc(S(=O)(=O)c2ccc(C)cc2)cc1	i	i	i	i	-2.8
COCCN1C(=O)N[C@@H](c2cccc(F)c2)C(C(=O)OC)=C1C	i	i	i	i	4.9*
COc1ccc(C(CC(=O)c2ccc(C)cc2)Nc2ccc([N+](=O)[O-])cc2)cc1 (stereo not drawn)	i	i	6*	i	-7.6
CS(=O)(=O)c1nc(S(=O)(=O)c2ccc(Cl)cc2)c(N2CCOCC2)s1	i	i	i	i	-4.2
Cc1cc(N/N=C2\CC(C)CC(C)(C)C2)nc2ccccc12 (stereo not drawn)	i	i	14*	i	-24.3
Cc1cccc(NC(=O)C(=O)NNC(=O)c2ccc(C(C)(C)C)cc2)c1	i	73*	i	i	37.4*
COc1ccc(C)cc1NC(=O)C(=O)NNC(=O)COc1ccc(Cl)cc1	i	59*	i	i	87.7*
COc1ccc(C[C@H]2CN3C(=NC[C@H]3Cc3ccccc3)N2CCNC(=O)c2ccc(C)c(Br)c2)cc1	i	i	7*	i	-27.3
CC(=O)c1ccc(NC(=O)c2ccc3nc(-c4ccco4)c(-c4ccco4)nc3c2)cc1	i	i	i	-11.3*	-7.2
CC(C)CC(C(=O)NC1CCCCC1)N(Cc1ccccc1)C(=O)c1snc(C(N)=O)c1N (stereo not drawn)	i	i	6*	i	-14.1
CC1CCCCN1C(=O)c1cccc(NC2=C(Cl)C(=O)N(Cc3ccccc3)C2=O)c1 (stereo not drawn)	.	.	.	-11.2*	.
Cc1ccc(-c2csc(NC(=O)c3cc([N+](=O)[O-])ccc3N3CCOCC3)n2)cc1	i	i	i	i	-10.5
CSCC(=O)N1CCCC(N2CCN(c3cccc(C(F)(F)F)c3)CC2)C1 (stereo not drawn)	i	i	i	i	-3.3
Fc1cccc(/C=N/NC(=S)Nc2ccccc2Cl)c1	i	i	i	i	6.8*
Cc1ccc(NC(=O)CSCc2cc(=O)n3ccsc3n2)cc1	i	i	i	i	-4.7
SMILES	KCNK9 inh	KCNQ1 act	KCNQ1 block	KCNK3 inh	hERG protect
CCCN(CC(=O)Nc1ccccc1OC)C(=O)c1ccc(COc2ccccc2)o1	.	.	.	i	.
CC1(c2ccc([N+](=O)[O-])cc2)CC(C)(C)N(C(=O)c2ccccc2)c2ccccc21 (stereo not drawn)	i	i	6*	.	-17.3
COC(=O)CNC(=O)COC(=O)Cc1ccc(Cl)cc1	i	i	i	i	-19.7
CCOc1cc(/C=N/NC(=O)c2ccncc2)ccc1OC(=O)c1ccco1	i	i	i	i	-10.6
CC1(C)SC(=S)N(/N=C/c2ccccc2O)C1N(O)C(=O)Nc1ccccc1 (stereo not drawn)	i	i	8*	i	-16.2
O=C(NCCN1CCN(C(=O)c2ccc([N+](=O)[O-])cc2)CC1)C(=O)Nc1ccc(F)cc1	i	i	i	i	-6.9
O=C(COc1cccc2ccccc12)N/N=C/c1ccccc1OCc1ccc(C(=O)O)cc1	i	i	11*	i	-13.6
Cc1c(C)c2ccc(OC(C)C(=O)NCCCN3CCOCC3)c(C)c2oc1=O (stereo not drawn)	i	i	i	i	-4.2
O=C(CSc1nnnn1-c1ccc(Cl)cc1)NC1CCS(=O)(=O)C1 (stereo not drawn)	.	.	.	i	.
C/C(=N\Nc1nc(N2CCCCCC2)nc(N2CCCCCC2)n1)c1ccccc1	i	i	14*	i	-12.6
Cc1c(C#N)c(O)[nH]c(=O)c1N=Nc1ccc(Br)cc1C(=O)O	i	i	i	i	4.6*
O=C(Nc1ccc(CN2CCOCC2)cc1)c1ccc(-c2cc(Cl)ccc2Cl)o1	i	i	i	i	-23.8
COC(=O)c1cnn(-c2ccccc2)c1/C=N/NC(=S)Nc1ccc(Cl)cc1	i	i	i	i	-7.4
Cc1ccc(C2=NOC(c3nnc(-c4ccccc4)o3)C2)cc1 (stereo not drawn)	i	8*	i	i	-1.3
O=C(c1ccccn1)N(Cc1ccco1)C1(C(=O)NC2CCCC2)CCCCC1	i	i	i	i	-6.5
CN(C)c1ccc(/C=C/c2ccc3ccccc3[n+]2C)cc1	i	i	9*	i	-26.4
COc1ccc(S(=O)(=O)Nc2c(C)nc3nc[nH]n3c2=O)cc1	i	i	i	i	-3.5
CC(=O)c1c(C)nc2ccc([N+](=O)[O-])cc2c1-c1ccccc1	i	i	i	i	-6.4
Oc1c(Br)cc(Br)cc1C=NCc1ccc(F)cc1	i	12*	i	i	0.5
O=C(NNS(=O)(=O)c1ccc(Cl)cc1)c1cccc(S(=O)(=O)N2CCOCC2)c1	i	i	i	i	-6.2
CCCn1nc(C(=O)Nc2cccc(S(=O)(=O)N(C)c3ccccc3)c2)c2ccccc2c1=O	.	.	.	-9.22*	.
Cc1ccc(/C=C/C(=O)c2cc(Br)ccc2OC(=O)c2ccco2)cc1	i	i	i	i	-11.5
CCOC(=O)c1c(C)[nH]c(C)c1C(=O)COC(=O)c1cc2ccccc2cc1OC	-7.73*	i	i	i	-7.7
O=c1cc2c(c(-c3ccccc3)n1Cc1ccccc1)[C@H](CCO)NC2	.	.	.	i	.
COc1ccc(CC2=CC(=O)c3ccccc3C2=O)cc1	i	i	8*	i	-6.3
Clc1cccc(-c2ccc(-c3nc4ccccn4c3NCc3ccccc3)cc2)c1	.	.	.	-9.62*	.
CCOC(=O)C1(Cc2ccc(Cl)cc2)CCN(C(=O)CCc2ccncc2)CC1	i	i	i	i	-8.4
Cc1ccc(S(=O)(=O)Nc2ccc3c(c2)C(=O)N([C@H](C)CO)C[C@H](C)[C@@H](CN(C)Cc2ccccc2)O3)cc1	.	.	.	-10.5*	.
COc1ccc2[nH]c3c(N4CC(C)OC(C)C4)ncnc3c2c1 (stereo not drawn)	i	i	i	.	-11.2
